In brackets after ≈: the same amount, converted by molar mass.
Experiments:
HeLa [1] = assay: In vitro inhibitory activity against HeLa/KB cells using XTT proliferation assay.; format: functional, cell-based; conditions: Homo sapiens
Summary of the method: (§1)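 XTT proliferation assay measuring cellular metabolic activity after 48 h incubation with compound. Compounds dissolved in DMSO at 1 mg/mL stock. IC50 or estimates obtained by nonlinear regression. Each experiment at least in duplicate.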

SK-OV-3 [2] = assay: In vitro inhibitory activity against SK-OV-3 cells using XTT proliferation assay.; format: functional, cell-based; conditions: Homo sapiens; summary of the method: as §1
Tubulin beta chain [3] = target: T1, Tubulin beta chain (Bos taurus, UniProt Q6B856); assay: Inhibition of tubulin polymerization.; format: functional
Tumor Cell line = assay: Mean cytotoxicity against a panel of human tumor cell lines; format: functional
Summary of the method: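 Modified propidium iodide assay quantifying dead cells by DNA/RNA staining, run on a human tumor cell panel (breast, colon, stomach, lung, melanoma, ovary, renal, soft tissue lines). Growth inhibition expressed as % T/C; IC70 per line from concentration-viability plots. Mean IC70 is the geometric mean across lines; unreached values set to the lowest or highest concentration tested.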

[4] = target: Tubulin beta chain (Bos taurus) (UniProt Q6B856); assay: beta-Tubulin GTPase activity at 10 uM concentration
Summary of the method: (§2)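 MAP-free purified bovine brain tubulin (1 mg/mL) in PEM pH 6.6 with 1 mM MgCl2, 100 µM [α-32P]GTP and 1 M monosodium glutamate. Compound added beforehand, final 1% DMSO. Incubated 1 h at 37 °C, stopped with 1% SDS. GDP/GTP separated by PEI-cellulose TLC in 0.35 M (NH4)2CO3 and quantified by phosphorimager as the GDP/GTP ratio.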

[5] = target: Tubulin beta chain (Bos taurus) (UniProt Q6B856); assay: beta-Tubulin GTPase activity at 1 uM concentration; summary of the method: as §2
Tubulin = Tubulin (Bos taurus, UniProt Q6B856+Q862L2+Q862F3); assay: Inhibition of tubulin polymerization; No effect at a concentration up to 10 uM; format: functional
U373 MG [6] = assay: Cell cycle arrest activity against U373 astrocytoma cells.; format: functional, cell-based, U-373MG ATCC; conditions: Homo sapiens
Summary of the method: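 U373 cells (5 × 10^6) exposed to compound for 24 h at 37 °C, trypsinised, washed in PBS, fixed in 80% methanol 30 min on ice. Stained with 20 µg/mL propidium iodide plus 1 mg/mL RNase A in PBS/0.1% saponin, 30 min at 37 °C. DNA content read by flow cytometry; G2/M fraction modelled. IC50 by nonlinear regression of dose-response.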

U373 MG [7] = assay: Cytotoxicity against U373 astrocytoma cells.; format: functional, cell-based, U-373MG ATCC; conditions: Homo sapiens; summary of the method: as §1
Tubulin beta chain [8] = target: T1, Tubulin beta chain; assay: Inhibition of tubulin polymerization; format: functional
Summary of the method: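 Bovine brain tubulin with MAPs, prepared by polymerization/depolymerization cycles (0.8 mg/mL), incubated with compound (4 µg/mL for screening, a concentration range for IC50). Run in PEM buffer pH 6.6 with 1 mM GTP at 37 °C for 1 h. Microtubules collected on 0.22 µm filters, stained with amido black, eluted, absorbance read at 600 nm.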

SK-OV-3 [9] = assay: In vitro inhibitory activity against SK-OV-3 cells using XTT proliferation assay; format: functional, cell-based; conditions: Homo sapiens; summary of the method: as §1
HeLa [10] = assay: In vitro inhibitory activity against HeLa/KB cells using XTT proliferation assay; format: functional, cell-based; conditions: Homo sapiens; summary of the method: as §1
[11] = target: Tubulin beta chain (Bos taurus) (UniProt Q6B856)
[12] = target: Tubulin beta chain (Bos taurus) (UniProt Q6B856); remark: listed apart in the source

Sequence of Tubulin beta chain (Bos taurus) (Q6B856 whole entry): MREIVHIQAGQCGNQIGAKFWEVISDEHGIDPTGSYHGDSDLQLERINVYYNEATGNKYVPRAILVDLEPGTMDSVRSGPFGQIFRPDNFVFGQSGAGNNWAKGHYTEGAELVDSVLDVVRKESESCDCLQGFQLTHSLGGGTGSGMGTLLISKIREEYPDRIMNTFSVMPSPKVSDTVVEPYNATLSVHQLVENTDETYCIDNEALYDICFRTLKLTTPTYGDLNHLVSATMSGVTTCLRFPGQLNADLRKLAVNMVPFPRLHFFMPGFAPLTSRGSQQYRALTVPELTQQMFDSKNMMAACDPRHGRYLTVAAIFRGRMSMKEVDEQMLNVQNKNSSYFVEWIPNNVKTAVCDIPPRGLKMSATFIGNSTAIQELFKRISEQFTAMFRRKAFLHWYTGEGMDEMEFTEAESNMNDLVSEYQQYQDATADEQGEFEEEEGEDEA
T1 sequence (Q6B856 whole entry): as above

SMILES	IC50 (HeLa [1]) [nM]	IC50 (SK-OV-3 [2]) [nM]	IC50 (Tubulin beta chain [3]) [nM]	further results
COc1ccc2[nH]c(C(=O)c3ccc(OC)c(OC)c3OC)cc2c1	59	88	> 10000	IC70 (Tumor Cell line): 0.73 µg/mL (≈ 2.14 µM)
COC(=O)Nc1nc2cc(C(=O)c3cccs3)ccc2[nH]1	–	–	–	GTPase Activity [4]: 9; GTPase Activity [5]: 4.9
COc1ccc2[nH]c(C(=O)c3ccccc3N)cc2c1	3760	3760	6700	IC70 (Tumor Cell line): 1.44 µg/mL (≈ 5.41 µM)
COc1ccc2[nH]c(C(=O)c3cccc4ccccc34)cc2c1	–	–	–	IC70 (Tumor Cell line): 0.88 µg/mL (≈ 2.92 µM)
COc1ccccc1C(=O)c1cc2ccccc2[nH]1	> 12700	> 12700	> 10000	–
COc1ccc2[nH]c(C(=O)c3c(F)cccc3F)cc2c1	6960	8700	–	IC50 (Tubulin): No effect
COc1ccc2[nH]c(C(=O)c3cccc(SC(F)(F)F)c3)cc2c1	–	–	–	IC50 (Tubulin beta chain [8]): > 10000 nM; IC50 (SK-OV-3 [9]): 630 nM; IC50 (HeLa [10]): 880 nM
COc1ccccc1C(=O)c1cc2cc(C)ccc2[nH]1	380	750	3500	IC70 (Tumor Cell line): 2.03 µg/mL (≈ 7.65 µM)
CC[C@]1(O)C[C@H]2CN(CCc3c([nH]c4ccccc34)[C@@](C(=O)OC)(c3cc4c(cc3OC)N(C=O)[C@H]3[C@@](O)(C(=O)OC)[C@H](OC(C)=O)[C@]5(CC)C=CCN6CC[C@]43[C@@H]65)C2)C1	–	–	–	GTPase Activity [11]: 0.09; GTPase Activity [12]: 5.3
COc1ccc2[nH]c(C(=O)c3cccc([N+](=O)[O-])c3C)cc2c1	> 10300	> 10300	> 10000	–
COc1ccc2[nH]c(C(=O)c3ccc(C(C)(C)C)cc3)cc2c1	> 10400	> 10400	–	IC50 (Tubulin): No effect
CC(=O)O[C@H]1C(=O)[C@@]2(C)[C@H]([C@H](OC(=O)c3ccccc3)[C@]3(O)C[C@H](OC(=O)[C@H](O)[C@@H](NC(=O)c4ccccc4)c4ccccc4)C(C)=C1C3(C)C)[C@]1(OC(C)=O)CO[C@@H]1C[C@@H]2O	–	–	–	GTPase Activity [11]: 1.4; GTPase Activity [12]: 3.3
CCCCCOc1ccc(C(=O)c2cc3cc(OC)ccc3[nH]2)cc1	> 9500	> 9500	–	IC50 (Tubulin): No effect
COc1ccc2[nH]c(C(=O)c3cc(C)ccc3C)cc2c1	720	720	5200	–
CCCc1ccc(C(=O)c2cc3cc(OC)ccc3[nH]2)cc1	> 10900	> 10900	> 10000	–
COc1ccc2[nH]c(C(=O)c3c(F)cccc3Cl)cc2c1	> 10500	> 10500	> 10000	–
COc1ccc2[nH]c(C(=O)c3cc(OC)c(OC)c(OC)c3)cc2c1	29	58	990	IC50 (U373 MG [6]): 36.1 nM; IC70 (Tumor Cell line): 0.17 µg/mL (≈ 0.498 µM); IC50 (U373 MG [7]): 73 nM
COc1cc(C(=O)c2cc3ccccc3[nH]2)cc(OC)c1OC	6420	9640	–	IC50 (Tubulin): No effect
COc1ccc2[nH]c(C(=O)c3ccccc3[N+](=O)[O-])cc2c1	> 10000	> 10800	> 10000	–
COc1ccc2[nH]c(C(=O)c3cccc(SC(F)F)c3)cc2c1	–	–	–	IC50 (Tubulin beta chain [8]): 2100 nM; IC50 (SK-OV-3 [9]): 360 nM; IC50 (HeLa [10]): 390 nM
COc1cc(OC)c(OC)c(C(=O)c2cc3cc(OC)ccc3[nH]2)c1	8790	9370	–	IC50 (Tubulin): No effect
COc1cc(C(=O)c2cc3cc(C)ccc3[nH]2)cc(OC)c1OC	30	30	860	IC70 (Tumor Cell line): 1.17 µg/mL (≈ 3.6 µM)
COc1ccc2c(c1)cc(C(=O)c1ccccc1)n2CCN1CCOCC1	–	–	–	IC70 (Tumor Cell line): 2.95 µg/mL (≈ 8.09 µM)
COc1ccc2[nH]c(C(=O)c3ccccc3F)cc2c1	370	740	1000	–
COc1cc2c(c(OC)c1OC)-c1ccc(OC)c(=O)cc1[C@@H](NC(C)=O)CC2 [COLCHICINE]	23	20	–	–

Now from value to compound, other results behind:

IC50 (HeLa [1]) [nM]	IC50 (SK-OV-3 [2]) [nM]	IC50 (Tubulin beta chain [3]) [nM]	SMILES	further results
1210	380	4800	COc1ccc2[nH]c(C(=O)c3ccccc3C)cc2c1	–
270	240	850	CCCC(=O)Oc1cccc(C(=O)c2cc3cc(OC)ccc3[nH]2)c1	–
220	220	660	COc1ccc2[nH]c(C(=O)c3cccc(O)c3)cc2c1	–
11400	11400	–	COc1ccc(C(=O)c2cc3cc(OC)ccc3[nH]2)cc1	IC50 (Tubulin): No effect
340	230	990	COc1ccc2[nH]c(C(=O)c3cccc(N)c3)cc2c1	–
100	100	850	COc1ccc2[nH]c(C(=O)c3cccc([N+](=O)[O-])c3)cc2c1	IC70 (Tumor Cell line): 1.4 µg/mL (≈ 4.73 µM)
11	11	530	COc1cccc(C(=O)c2cc3cc(OC)ccc3[nH]2)c1	IC50 (U373 MG [6]): 10.7 nM; IC70 (Tumor Cell line): 0.27 µg/mL (≈ 0.96 µM); IC50 (U373 MG [7]): 28 nM
> 8600	> 8600	–	COc1ccc2[nH]c(C(=O)c3cccc(OCc4ccccc4)c3)cc2c1	IC50 (Tubulin): No effect
30	30	1500	COc1ccc2[nH]c(C(=O)c3cccc(C(F)(F)F)c3)cc2c1	–
> 12100	> 12100	> 10000	COc1cccc(C(=O)c2cc3cc(C)ccc3[nH]2)c1	–
8900	11500	> 10000	CCc1ccc(C(=O)c2cc3cc(OC)ccc3[nH]2)cc1	–
910	910	4300	COc1ccc2[nH]c(C(=O)c3ccc(Br)cc3)cc2c1	IC70 (Tumor Cell line): 2.56 µg/mL (≈ 7.75 µM)
36	110	1290	COc1ccc2[nH]c(C(=O)c3ccccc3OC)cc2c1	IC70 (Tumor Cell line): 0.35 µg/mL (≈ 1.24 µM)
5570	7430	–	COc1ccc2[nH]c(C(=O)c3ccc(F)cc3)cc2c1	–
270	210	1700	COc1ccc2[nH]c(C(=O)c3cccc(OC(F)(F)F)c3)cc2c1	–
26	15	390	COc1ccc2[nH]c(C(=O)c3cccc(F)c3)cc2c1	–
100	1030	5600	COc1ccc(C(=O)c2cc3cc(OC)ccc3[nH]2)c(OC)c1	IC70 (Tumor Cell line): 1.74 µg/mL (≈ 5.59 µM)
11400	11400	> 10000	COc1ccc2[nH]c(C(=O)c3cccc(N)c3C)cc2c1	–
> 9800	> 9800	> 10000	COc1ccc2[nH]c(C(=O)c3cccc(OC)c3[N+](=O)[O-])cc2c1	–
6400	3200	> 10000	COc1ccc2[nH]c(C(=O)c3cccc(OC)c3OC)cc2c1	–
3500	1750	5000	COc1ccc2[nH]c(C(=O)c3ccc(Cl)cc3)cc2c1	–
19	19	810	COc1cc(OC)cc(C(=O)c2cc3cc(OC)ccc3[nH]2)c1	–
100	100	2500	COc1ccc2[nH]c(C(=O)c3ccc(Cl)c(Cl)c3)cc2c1	IC70 (Tumor Cell line): 1.34 µg/mL (≈ 4.19 µM)
380	1880	1500	COc1ccc2[nH]c(C(=O)c3ccc(C)cc3)cc2c1	–
1320	1640	810	COc1ccc2[nH]c(C(=O)c3ccc(OC)c(OC)c3)cc2c1	–
